ChEMBL document CHEMBL1126251, “alpha-Methylated analogues of triiodothyroalkanoic acids: synthesis and biological activity” (J Med Chem, 1992)
Where “and” joins values, the source holds several entries; their conditions need not be identical. Identical values can stand only once.

Assays:
[1] = Affinity to rat hepatic nuclei relative to L-T3 (Thyroid receptor).
Procedure, shortened: (§1)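 Hepatic nuclear fraction from thyroidectomized rats in 0.25 M sucrose, 1.1 mM MgCl2, 2 mM EDTA, 5 mM DTT, 20 mM Tris pH 7.85 (83 μg DNA/mL). Incubated with [125I]-L-T3 (final 0.075 nM) and competitor at 0.025–100 nM, five to eight concentrations, quadruplicate. Nonspecific binding measured with 1 μM unlabeled T3. IC50 from Hill plot x-intercept; Ki calculated from IC50; relative affinity = Ki(L-T3)/Ki(analogue).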

[2] = In vitro concentration required to displace [125I]L-T3 from Thyroid receptor of rat hepatic nuclei.; procedure, shortened: as §1
[3] = biological target: T1, Glycerol-3-phosphate dehydrogenase [NAD(+)], cytoplasmic (Rattus norvegicus) (UniProt O35077); assay: Effect on rat hepatic glycerophosphate dehydrogenase alpha (GPD) activity 3 days after injection of 10e-6 mol/kg.
T1 sequence (whole entry): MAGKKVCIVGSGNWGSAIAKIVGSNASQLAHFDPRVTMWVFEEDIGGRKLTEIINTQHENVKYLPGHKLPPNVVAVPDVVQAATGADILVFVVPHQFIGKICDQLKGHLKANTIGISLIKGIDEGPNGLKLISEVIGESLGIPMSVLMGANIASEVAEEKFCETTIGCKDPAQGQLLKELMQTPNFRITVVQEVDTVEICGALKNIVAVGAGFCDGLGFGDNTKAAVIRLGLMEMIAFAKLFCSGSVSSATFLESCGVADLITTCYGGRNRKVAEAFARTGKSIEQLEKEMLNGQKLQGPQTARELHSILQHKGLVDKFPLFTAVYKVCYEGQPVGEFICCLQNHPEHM

[4] = biological target: T2, NADP-dependent malic enzyme (Rattus norvegicus) (UniProt P13697); assay: Effect on rat hepatic Malic enzyme activity 3 days after injection of 10e-5 mol/kg.
T2 sequence (whole entry): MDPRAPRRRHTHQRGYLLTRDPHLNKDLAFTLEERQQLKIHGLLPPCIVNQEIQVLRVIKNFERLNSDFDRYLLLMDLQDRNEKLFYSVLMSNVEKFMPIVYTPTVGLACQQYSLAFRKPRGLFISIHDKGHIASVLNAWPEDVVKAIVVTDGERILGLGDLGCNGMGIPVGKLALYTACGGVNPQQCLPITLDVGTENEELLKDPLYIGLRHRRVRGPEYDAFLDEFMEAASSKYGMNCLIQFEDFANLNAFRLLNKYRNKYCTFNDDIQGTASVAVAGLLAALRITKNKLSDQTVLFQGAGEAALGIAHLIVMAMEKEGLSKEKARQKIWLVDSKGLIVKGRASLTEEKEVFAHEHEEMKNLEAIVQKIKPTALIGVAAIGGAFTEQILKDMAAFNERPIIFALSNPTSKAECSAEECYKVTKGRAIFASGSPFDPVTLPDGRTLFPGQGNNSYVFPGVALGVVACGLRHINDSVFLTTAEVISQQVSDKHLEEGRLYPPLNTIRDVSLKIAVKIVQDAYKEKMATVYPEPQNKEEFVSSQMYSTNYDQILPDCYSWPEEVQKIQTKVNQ
Procedure, shortened: (§2)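 Liver homogenized in 0.25 M sucrose, 1 mM EDTA, 100 mM Tris pH 7.5, then spun at 2000g and 40000g to give cytoplasmic fraction. Malic enzyme activity followed as NADP+ reduction at 340 nm, normalized to Bradford protein. Reported as increase over vehicle controls, nmol/min per mg protein. Two rats per dose, duplicate assays.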

[5] = (§3) In vitro concentration required to displace [125I]L-T3 from rat hepatic nuclei.
[6] = biological target: T2, NADP-dependent malic enzyme (Rattus norvegicus); assay: Effect on rat hepatic Malic enzyme activity relative to L-T3.
[7] = biological target: T1, Glycerol-3-phosphate dehydrogenase [NAD(+)], cytoplasmic (Rattus norvegicus); assay: Effect on rat hepatic glycerophosphate dehydrogenase alpha (GPD) activity relative to L-T3.
[8] = biological target: T2, NADP-dependent malic enzyme (Rattus norvegicus); assay: Effect on rat hepatic Malic enzyme activity 3 days after injection of 10e-6 mol/kg.; procedure, shortened: as §2
Rattus norvegicus [9] = species: Rattus norvegicus; assay: Affinity to rat hepatic nuclei relative to L-T3.; format: functional; procedure, shortened: as §1
Rattus norvegicus [10] = species: Rattus norvegicus; assay: as §3; format: functional, organism-based; procedure, shortened: as §1
Rattus norvegicus [11] = assay: Effect on the plasma cholesterol levels after subcutaneous administration of 4 nmol/kg in Dawley rats.; format: functional
Procedure, shortened: (§4)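 Normal Sprague-Dawley rats (265 ± 10 g) on pellet diet with 2% cholesterol and 1% cholic acid for 7 days, given daily subcutaneous injections at 4–16 nmol/kg. Five rats per group; values in mg/dL ± SD. Significance tested against vehicle-treated cholesterol-diet controls.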

Rattus norvegicus [12] = assay: Effect on the plasma cholesterol levels after subcutaneous administration of 8 nmol/kg in Dawley rats.; format: functional; set-up: unit: mg/dL; procedure, shortened: as §4
[13] = biological target: T1, Glycerol-3-phosphate dehydrogenase [NAD(+)], cytoplasmic (Rattus norvegicus); assay: Effect on rat hepatic alpha-glycerophosphate dehydrogenase (GPD) activity 3 days after injection of 10e-6 mol/kg.
[14] = biological target: T2, NADP-dependent malic enzyme (Rattus norvegicus); assay: Effect on rat hepatic malic enzyme(ME) activity 3 days after injection of 10e-6 mol/kg.; procedure, shortened: as §2
[15] = biological target: T2, NADP-dependent malic enzyme (Rattus norvegicus); assay: Effect on rat hepatic malic enzyme(ME) activity relative to L-T3.
[16] = biological target: T1, Glycerol-3-phosphate dehydrogenase [NAD(+)], cytoplasmic (Rattus norvegicus); assay: Effect on rat hepatic alpha-glycerophosphate dehydrogenase (GPD) activity relative to L-T3.
[17] = biological target: T1, Glycerol-3-phosphate dehydrogenase [NAD(+)], cytoplasmic (Rattus norvegicus); assay: Effect on rat hepatic alpha-glycerophosphate dehydrogenase (GPD) activity 3 days after injection of 10e-5 mol/kg.
Rattus norvegicus [18] = assay: Effect on the plasma cholesterol levels after subcutaneous administration of 16 nmol/kg in Dawley rats.; format: functional; procedure, shortened: as §4
Rattus norvegicus [19] = assay: Effect on the plasma cholesterol levels after subcutaneous administration of 16 nmol/kg in Dawley rats. p < 0.01; format: functional; procedure, shortened: as §4

| Structure (SMILES) | ME increase (nM min-1 mg-1) [4] | L-T3 [6] | L-T3 [7] | ME increase (nM min-1 mg-1) [8] | T3 (Rattus norvegicus [9]) | Activity (Rattus norvegicus [11]) | Activity (Rattus norvegicus [12]) | other results |
| --- | --- | --- | --- | --- | --- | --- | --- | --- |
| CC(N)(Cc1cc(I)c(Oc2cc(I)c(O)c(I)c2)c(I)c1)C(=O)O (stereo not given) | – | – | – | – | – | – | – | Relative affinity [1]: 2%; Ki [2]: 63.3 nM |
| CC(Cc1cc(I)c(Oc2ccc(O)c(I)c2)c(I)c1)C(=O)O (racemic) | 18.6 | 62% | 77% | 13.1 | 61% | – | – | GDPactivity (nM min-1 mg-1) [3]: 7.8 and 12.1; Ki [5]: 2.56 nM |
| CC(Cc1cc(I)c(Oc2cc(I)c(O)c(I)c2)c(I)c1)C(=O)O (racemic) | 14.7 | 42% | 36% | 6.8 | 12% | – | – | Ki [5]: 13 nM |
| CC(C(=O)O)c1cc(I)c(Oc2ccc(O)c(I)c2)c(I)c1 (racemic) [listing 1 of 2 here] | – | – | – | – | 17% | 259 | 216 | Ki (Rattus norvegicus [10]): 9.03 nM |
| CC(C(=O)O)c1cc(I)c(Oc2ccc(O)c(I)c2)c(I)c1 (racemic) [listing 2 of 2 here] | – | – | – | – | – | – | – | ME increase (nM min-1 mg-1) [6]: 15.5; GDP activity (nM min-1 mg-1) [13]: 1.5; ME increase (nM min-1 mg-1) [14]: 5.6; L-T3 [15]: 41%; L-T3 [16]: 31%; GDP activity (nM min-1 mg-1) [17]: 6.6 |
| CC(C(=O)O)c1cc(I)c(Oc2ccc(O)c(I)c2)c(I)c1 (stereo in doubt) | – | – | – | – | – | 262 | 147 | Activity (Rattus norvegicus [18]): 119 |
| O=C(O)Cc1cc(I)c(Oc2ccc(O)c(I)c2)c(I)c1 [TIRATRICOL] | – | – | – | – | 199% | – | – | ME increase (nM min-1 mg-1) [6]: 22.5; GDP activity (nM min-1 mg-1) [13]: 4.8; ME increase (nM min-1 mg-1) [14]: 13; L-T3 [15]: 69%; L-T3 [16]: 69%; GDP activity (nM min-1 mg-1) [17]: 12.9 |

Now from value to molecule, other results behind:

| ME increase (nM min-1 mg-1) [4] | L-T3 [6] | L-T3 [7] | ME increase (nM min-1 mg-1) [8] | Structure (SMILES) | T3 (Rattus norvegicus [9]) | Activity (Rattus norvegicus [11]) | Activity (Rattus norvegicus [12]) | other results |
| --- | --- | --- | --- | --- | --- | --- | --- | --- |
| 31.8 | 100% | 100% | 19.5 | N[C@@H](Cc1cc(I)c(Oc2ccc(O)c(I)c2)c(I)c1)C(=O)O [LIOTHYRONINE] | 100% | 251 | 138 | GDPactivity (nM min-1 mg-1) [3]: 7.5 and 18.3; Activity (Rattus norvegicus [18]): 101 |
| 12.9 | 36% | 43% | 5.5 | O=C(O)CCc1cc(I)c(Oc2ccc(O)c(I)c2)c(I)c1 [THYROPROPIC ACID] | – | – | 285 | Activity (Rattus norvegicus [19]): 202 |
